Screens from PubChem BioAssay.
Shown are actives, neighbours in structure and some others; about 0.19% of the full set was active somewhere.
Bcl-B Bim block: human Bim-Bcl-B interaction inhibition; Q9HD36; bead-based flow cytometry, Bim peptide-Bcl-B binding; inhibition, % at 10 µM; 190,000 compounds, 0.073% hits; AID 951;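 note: 0% = tracer peptide without compound and 100% = reference inhibitor peptide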
Bim-Bcl-XL: human Bim-Bcl-XL interaction inhibition; 190,000 compounds, 0.04% hits; AID 1007; inhibition, % at 10 µM; Bim peptide-Bcl-XL binding, bead flow cytometry, fluorescence
Target sequence (Q07817 whole entry, looked up): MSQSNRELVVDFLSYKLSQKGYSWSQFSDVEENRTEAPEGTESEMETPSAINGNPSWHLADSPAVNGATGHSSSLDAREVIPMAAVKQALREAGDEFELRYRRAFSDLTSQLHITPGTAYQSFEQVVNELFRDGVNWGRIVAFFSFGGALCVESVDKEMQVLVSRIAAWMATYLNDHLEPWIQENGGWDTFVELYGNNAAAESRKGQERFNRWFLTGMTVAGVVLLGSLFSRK
Bcl-W Bim block: inhibitors of Bim-Bcl-W interaction, human. AID 952. inhibition, % at 10 µM. 190,000 compounds, 0.02% hits. bead-based flow cytometry, Bim peptide-Bcl-W binding. Q92843;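 note: 0% = bound tracer without compound and 100% = peptide blocker; higher means less fluorescent Bim peptide bound to Bcl-W beads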
Target sequence (Q92843 whole entry, looked up): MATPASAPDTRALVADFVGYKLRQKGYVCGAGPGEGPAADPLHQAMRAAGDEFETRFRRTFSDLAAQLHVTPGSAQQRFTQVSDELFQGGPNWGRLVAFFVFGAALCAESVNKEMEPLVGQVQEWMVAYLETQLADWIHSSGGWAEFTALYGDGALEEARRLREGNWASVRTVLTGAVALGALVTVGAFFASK
Bim-Bcl-2: human Bim-Bcl-2 interaction inhibition; P10415; Bead-based flow cytometry, Bim peptide-Bcl-2 binding; inhibition, % at 10 µM; 190,000 compounds, 0.06% hits; AID 950; in the data active = inhibition above about 40%;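 note: 0% = no compound wells with probe peptide and 100% = reference peptide inhibitor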
Target sequence (P10415 whole entry, looked up): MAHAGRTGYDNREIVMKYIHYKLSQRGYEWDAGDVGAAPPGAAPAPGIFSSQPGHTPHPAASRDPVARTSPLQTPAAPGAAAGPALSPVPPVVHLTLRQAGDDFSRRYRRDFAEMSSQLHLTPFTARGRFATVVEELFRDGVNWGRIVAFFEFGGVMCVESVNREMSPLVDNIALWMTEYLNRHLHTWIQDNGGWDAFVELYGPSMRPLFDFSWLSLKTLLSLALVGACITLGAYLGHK
Bim-Bfl-1: human Bim-Bfl-1 interaction inhibition | Q16548 | Bead-based flow cytometry, Bim-Bfl-1 binding inhibition | inhibition, % at 10 µM | 190,000 compounds, 0.12% hits | AID 1008;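 note: 0% = wells without compound plus tracer and 100% = blocker peptide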
Biofilm kill mix: mixtures killing C. albicans biofilm; C. albicans biofilm persisters + clotrimazole, fluorescence viability; primary screen in compound mixtures of four per well; inhibition, % at 7.6 µM; 120,000 compounds, 0.02% hits; AID 1242;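 active = inhibition above 30.3% in the primary screen of four-compound pools, then above 30% when the compound was retested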;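 note: compounds exposed to preformed 24 h biofilms for 48 h; 0% = untreated biofilm control and 100% = clotrimazole plus chlorhexidine kill blank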
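Assay system: C. albicans biofilms / Medium: RPMI/MOPS medium, pH 7.0 / Schedule: biofilm formation 24 h, compound exposure 48 h, 37 °C / Measured by: Alamar Blue fluorescence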
Bim-Bcl-XL DR: Bim-Bcl-XL interaction regulation, dose confirmation. 40 tested, under 10 active. bead-based flow cytometry, Bim-Bcl-XL binding. shares compounds with Bim-Bfl-1. inhibition of binding at 100 µM; call rule not given here
The depositor's hits bear a star. Cut-off read from the data, not from the text of the source, unless noted: active = inhibition above about 40%.

How did Cc1ccnc2ccc(SC(F)(F)F)cc12 do in these assays?
Bcl-B Bim block: -2; Bim-Bcl-XL: -3; Bcl-W Bim block: -2; Bim-Bcl-2: 0; Bim-Bfl-1: -3; Biofilm kill mix: 13

Results for CCN(CC)c1ccc(NC(=O)c2ccccc2Br)cc1S(=O)(=O)Nc1ccccc1OC ?
Bcl-B Bim block: -33; Bim-Bcl-XL: -2; Bcl-W Bim block: 2; Bim-Bcl-2: 2; Bim-Bfl-1: 33; Biofilm kill mix: 7; Bim-Bcl-XL DR: -10

Results for CCN1C(=O)/C(=C\C=C2/C=CC=CN2CC)SC1=S ?
Bcl-B Bim block: -6; Bim-Bcl-XL: 0; Bcl-W Bim block: 3; Bim-Bcl-2: 7; Bim-Bfl-1: 21; Biofilm kill mix: 9; Bim-Bcl-XL DR: -1.7

What do the screens show for `N#C/C(=C\c1ccc(-c2ccccc2[N+](=O)[O-])o1)C(N)=O`?
Biofilm kill mix: 4

What do the screens show for `O=c1c2c(n3nnnc3n1Cc1ccccc1)-c1ccccc1CC21CCCC1`?
Bcl-B Bim block: 69*; Bim-Bcl-XL: -3; Bcl-W Bim block: 2; Bim-Bcl-2: -6; Bim-Bfl-1: -9; Bim-Bcl-XL DR: 3.2

Results for O=C(NCCCNC(=O)c1cncc(O)c1)c1cncc(O)c1 ?
Bcl-B Bim block: -4; Bim-Bcl-XL: 0; Bcl-W Bim block: 0; Bim-Bcl-2: -3; Bim-Bfl-1: -8; Biofilm kill mix: 15

What do the screens show for `S=c1[nH]cc(-c2ccccc2)n1-c1ccccc1`?
Bcl-B Bim block: -19; Bim-Bcl-XL: 0; Bcl-W Bim block: 2; Bim-Bcl-2: 1; Bim-Bfl-1: 17; Bim-Bcl-XL DR: -3

Results for CCCN=C1N/C(=C\c2ccco2)C(=O)N1c1ccccc1 ?
Bcl-B Bim block: -3; Bim-Bcl-XL: 1; Bcl-W Bim block: 0; Bim-Bcl-2: 0; Bim-Bfl-1: -1

How did Cc1ccc(NC(=O)CN(C)S(=O)(=O)c2ccc(Br)s2)cc1F do in these assays?
Bcl-B Bim block: -3; Bim-Bcl-XL: -2; Bcl-W Bim block: 0; Bim-Bcl-2: 0; Bim-Bfl-1: 0; Biofilm kill mix: 18

Results for COC1=C(Nc2ccccc2OC)C(=O)c2ccccc2C1=O ?
Biofilm kill mix: 7

Results for CNc1ccc(Br)cc(C(=O)/C=C/c2ccc(OC)cc2)c1=O ?
Bcl-B Bim block: -8; Bim-Bcl-XL: 0; Bcl-W Bim block: 10; Bim-Bcl-2: 8; Bim-Bfl-1: 18; Biofilm kill mix: 8

Results for C=CSc1sc(Cl)c(N2CCOCC2)c1[N+](=O)[O-] ?
Bcl-B Bim block: -6; Bim-Bcl-XL: -3; Bcl-W Bim block: -1; Bim-Bcl-2: -3; Bim-Bfl-1: -3; Biofilm kill mix: 10

How did Cc1ccc(-c2cc(-c3ccc(F)cc3)c(C#N)c(N)n2)o1 do in these assays?
Bcl-B Bim block: -5; Bim-Bcl-XL: -1; Bcl-W Bim block: 2; Bim-Bcl-2: 3; Bim-Bfl-1: 32; Biofilm kill mix: 14; Bim-Bcl-XL DR: 3.6

Results for Cc1ccc(-c2cc(-c3ccc(C)o3)nc(N)c2C#N)cc1 ?
Bim-Bcl-XL: 20; Bcl-W Bim block: 17; Bim-Bcl-2: 85*; Bim-Bcl-XL DR: 0.13

Results for O=C1/C(=C\c2ccco2)NC(=S)N1c1ccccc1 ?
Bcl-B Bim block: -29; Bim-Bcl-XL: 0; Bcl-W Bim block: 8; Bim-Bcl-2: 11; Bim-Bfl-1: 32; Biofilm kill mix: 4; Bim-Bcl-XL DR: 0.95

Results for Cc1ccc(C=NNC(=O)CSc2nnc(-c3ccc(Cl)cc3)n2-c2ccccc2)o1 ?
Bim-Bcl-XL DR: 6.6

Results for CCN(CC)c1ccc(NC(=O)c2ccccc2F)cc1S(=O)(=O)Nc1ccccc1OC ?
Bcl-B Bim block: -31; Bim-Bcl-XL: -6; Bcl-W Bim block: 3; Bim-Bcl-2: 4; Bim-Bfl-1: 29; Biofilm kill mix: 6; Bim-Bcl-XL DR: -11

Results for COc1ccccc1CNC(=O)[C@@H]1CCCN1S(=O)(=O)c1ccc(C)cc1 ?
Bcl-B Bim block: -3; Bim-Bcl-XL: 0; Bcl-W Bim block: -3; Bim-Bcl-2: -2; Bim-Bfl-1: -6; Biofilm kill mix: 11

How did O=C(CCC(=O)N(CC(=O)NC1CCCCC1)Cc1cccs1)Nc1nccs1 do in these assays?
Biofilm kill mix: 13

What do the screens show for `CSC1=NC(C(Cl)(Cl)Cl)N=C(c2ccccc2)N1` (stereo unspecified)?
Bcl-B Bim block: -3; Bim-Bcl-XL: -2; Bcl-W Bim block: 0; Bim-Bcl-2: -3; Bim-Bfl-1: -4; Biofilm kill mix: 23

Results for COc1ccccc1NC1=C(NC(C)=O)C(=O)c2ccccc2C1=O ?
Bcl-B Bim block: 0; Bim-Bcl-XL: 5; Bcl-W Bim block: 18; Bim-Bcl-2: 9; Bim-Bfl-1: 42*; Biofilm kill mix: 10; Bim-Bcl-XL DR: 4.7

What do the screens show for `COc1ccc(-c2noc(COc3ccc4c(c3)OCO4)n2)cc1`?
Bcl-B Bim block: 0; Bim-Bcl-XL: -1; Bcl-W Bim block: -1; Bim-Bcl-2: -1; Bim-Bfl-1: 0

Results for CN(CCO)c1cc(Sc2nc3ccccc3s2)c2nonc2c1[N+](=O)[O-] ?
Bcl-B Bim block: 5; Bim-Bcl-XL: 1; Bcl-W Bim block: 9; Bim-Bcl-2: 6; Bim-Bfl-1: 50*; Bim-Bcl-XL DR: -0.9

What do the screens show for `CCN(CC)c1ccc(NC(=O)COc2ccccc2C)cc1S(=O)(=O)Nc1ccccc1OC`?
Bcl-B Bim block: -32; Bim-Bcl-XL: -11; Bcl-W Bim block: 0; Bim-Bcl-2: -5; Bim-Bfl-1: 38; Biofilm kill mix: 11; Bim-Bcl-XL DR: -9.5

How did Cc1cc(C)cc(N(C(=O)c2csnn2)C(C(=O)NC(C)(C)C)c2cccnc2)c1 (stereo unspecified) do in these assays?
Bcl-B Bim block: -4; Bim-Bcl-XL: -3; Bcl-W Bim block: -3; Bim-Bcl-2: -1; Bim-Bfl-1: -7; Biofilm kill mix: 9

Results for O=C(COC(=O)c1ccc(CO)cc1)Nc1ccc(OC(F)F)cc1 ?
Bcl-B Bim block: -4; Bim-Bcl-XL: -2; Bcl-W Bim block: -1; Bim-Bcl-2: -1; Bim-Bfl-1: -2; Biofilm kill mix: 3

How did O=C(/C=C/c1ccc(-c2ccccc2[N+](=O)[O-])o1)c1ccccc1 do in these assays?
Bcl-B Bim block: -13; Bim-Bcl-XL: 0; Bcl-W Bim block: 12; Bim-Bcl-2: 2; Bim-Bfl-1: 15; Biofilm kill mix: 13; Bim-Bcl-XL DR: 0.2

Results for COc1cc(/C=N/NC(=O)c2sc3nc(C)cc(C)c3c2N)ccc1O ?
Biofilm kill mix: 16

Results for Cc1cc(-c2cc(-c3ccc(Cl)cc3)nc(N)c2C#N)co1 ?
Bcl-B Bim block: -1; Bim-Bcl-XL: 0; Bcl-W Bim block: 4; Bim-Bcl-2: 0; Bim-Bfl-1: 40*; Bim-Bcl-XL DR: 6.2

Results for CCCCN(C(=O)c1ccc(Cl)c([N+](=O)[O-])c1)c1c(N)n(CCC)c(=O)[nH]c1=O ?
Bcl-B Bim block: 2; Bim-Bcl-XL: -1; Bcl-W Bim block: -2; Bim-Bcl-2: -3; Bim-Bfl-1: -3; Biofilm kill mix: 1

How did CCN(CC)C(=O)COC(=O)c1cc(-c2ccco2)nc2ccccc12 do in these assays?
Bcl-B Bim block: 0; Bim-Bcl-XL: 2; Bcl-W Bim block: 11; Bim-Bcl-2: 16; Bim-Bfl-1: 45*; Biofilm kill mix: 20; Bim-Bcl-XL DR: 5.6

What do the screens show for `CC(=O)OCCNc1cc(N2CCN(C)CC2)c2noc3c2c1C(=O)c1ccccc1-3`?
Bcl-B Bim block: -16; Bim-Bcl-XL: -6; Bcl-W Bim block: 4; Bim-Bcl-2: 0; Bim-Bfl-1: 3

What do the screens show for `C=CS(=O)(=O)c1sc(Cl)c(N2CCOCC2)c1[N+](=O)[O-]`?
Bcl-B Bim block: 10; Bim-Bcl-XL: 6; Bcl-W Bim block: 9; Bim-Bcl-2: 11; Bim-Bfl-1: 48*; Biofilm kill mix: 5; Bim-Bcl-XL DR: 6.7
